Hits are enriched below; roughly 3.5% of the tested compounds scored in any of these assays.
ERAP1 HTS inh – ERAP1 (human) enzyme inhibition; Q9NZ08; recombinant ERAP1, Leu-AMC fluorescence, 60 min; inhibition, % at 10.7 µM; 340,000 compounds, 0.15% hits; AID 652197;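 active = mean replicate inhibition of at least 30%, or all replicates individually reaching that 30% level; inactive = mean below 30% and not every replicate reaching it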
Target sequence (Q9NZ08 whole entry, looked up): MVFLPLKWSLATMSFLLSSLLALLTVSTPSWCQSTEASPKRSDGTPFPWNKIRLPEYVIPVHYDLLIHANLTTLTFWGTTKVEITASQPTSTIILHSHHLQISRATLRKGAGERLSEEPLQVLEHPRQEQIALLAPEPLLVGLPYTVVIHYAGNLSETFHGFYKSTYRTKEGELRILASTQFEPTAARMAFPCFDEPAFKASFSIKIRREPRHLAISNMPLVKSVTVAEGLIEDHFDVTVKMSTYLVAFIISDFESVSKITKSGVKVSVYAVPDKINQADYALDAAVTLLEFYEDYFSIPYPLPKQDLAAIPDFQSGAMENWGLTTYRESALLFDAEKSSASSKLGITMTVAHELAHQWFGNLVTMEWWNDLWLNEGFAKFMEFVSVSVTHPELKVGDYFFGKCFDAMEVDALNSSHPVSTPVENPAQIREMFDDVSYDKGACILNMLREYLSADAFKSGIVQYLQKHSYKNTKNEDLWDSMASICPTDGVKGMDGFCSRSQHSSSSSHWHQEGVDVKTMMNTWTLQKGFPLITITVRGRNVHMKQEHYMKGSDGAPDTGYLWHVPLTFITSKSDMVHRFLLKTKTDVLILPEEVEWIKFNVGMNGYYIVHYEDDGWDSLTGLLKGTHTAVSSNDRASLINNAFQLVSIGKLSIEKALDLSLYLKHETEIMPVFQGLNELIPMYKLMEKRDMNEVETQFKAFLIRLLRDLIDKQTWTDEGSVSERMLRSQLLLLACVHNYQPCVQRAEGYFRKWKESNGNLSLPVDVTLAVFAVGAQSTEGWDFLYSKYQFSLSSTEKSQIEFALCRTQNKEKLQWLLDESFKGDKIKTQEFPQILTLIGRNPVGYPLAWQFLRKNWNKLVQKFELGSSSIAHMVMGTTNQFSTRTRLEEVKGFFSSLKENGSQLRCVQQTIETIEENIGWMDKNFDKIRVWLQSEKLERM
PGC1a acetyl inh – modulators of PGC1a acetylation; U2OS PGC1a acetylation, AlphaScreen anti-acetyl-lysine; with virally co-expressed GCN5 acetyltransferase; AID 651687; 350,000 compounds, 0.17% hits; inhibition, % at 15.6 µM;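 active = every replicate shows inhibition of at least 40%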
Env fusion inh – blocks HIV Env-driven cell-cell fusion; HeLa-JRFL Env/CEM21 cell fusion, luciferase; inhibition, % at 12.3 µM; 360,000 compounds, 1.1% hits; AID 651610;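 active = mean replicate inhibition score of at least 50 and every replicate individually at or above 50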
Cneo AK release – causes C. neoformans cell lysis; adenylate kinase release luminescence, 4 h; normalised: neutral wells 0, clomiphene wells 100; lysis activity, % at 15 µM; 360,000 compounds, 0.2% hits;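 active = mean lysis activity across replicates of at least 80%, whatever share of replicates individually reach that level; inactive = mean lysis activity below 80%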
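Material – log-phase Cryptococcus neoformans yeast cells · Input – 5 × 10^6 yeast cells/mL · Medium – fresh YPD growth medium · Doses – single compound concentration per well · Timing – static 4 h at 37 °C with compound, 1 h detection · Detection – adenylate kinase release luminescence · Read-out – signal increase indicating cell lysis · Control set – Clomiphene as positive lysis control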
rRNA inh HTS – selective bacterial rRNA inhibition in E. coli | E. coli WT GFP vs humanized-ribosome RFP mutants, fluorescence, 24 h; hits give low values; DMSO median 0, no signal -100 | GFP signal change (wild-type ribosome), % (test concentration not listed) | 350,000 compounds, 1.6% hits | AID 720706;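 active = significant combined selectivity score with lowered wild-type GFP, culture density cut under 30%, mutant RFP and density less affected; inactive = any of these conditions unmet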
FGF22 binding – binders of recombinant human FGF22 by thermal shift; SYPRO orange fluorescence; percent of sucrose octasulfate shift, DMSO zero; activity (Tm shift, normalised), % at 9.99 µM; 340,000 compounds, 1.5% hits; AID 651658; Q9HCT0;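 active = mean Tm shift, scaled 0 neutral to 100 positive control, at about 1.3% or above, every replicate too, limit read from the data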
Large screens that a line does not name were inactive; [ ] = dose if it differs, or a comment.

COc1ccc(C)cc1NC(=O)c1nn(C)cc1Br	rRNA inh HTS -15 (no result: PGC1a acetyl inh)
COC(CNC(=O)C1CCCN(S(=O)(=O)c2c(C)noc2/C=C/c2cccs2)C1)OC (stereo unspecified)	FGF22 binding 1.4 (no result: PGC1a acetyl inh, Cneo AK release)
O=C(Nc1ccc(NC(=O)N2CCN(c3ccccc3O)CC2)cc1)N1CCN(c2ccccc2O)CC1	rRNA inh HTS -20 (no result: PGC1a acetyl inh)
C/C=C/c1ccc2c(c1)O[C@@H](CN(C)Cc1ccc(F)cc1)[C@@H](C)CN([C@H](C)CO)S2(=O)=O	none
COc1ccc([N+](=O)[O-])cc1/C=N/NC(=O)Cc1ccccc1	FGF22 binding 44 (no result: PGC1a acetyl inh, Cneo AK release)
Cc1ccc(S(=O)(=O)N2[C@@H](c3cccc(Cl)c3)C(C(=O)O)=CC[C@H]2c2cccc(Cl)c2)cc1	none (no result: PGC1a acetyl inh)
CCc1ccc(/C=N/NC(=O)c2cc(-c3cccc([N+](=O)[O-])c3)n[nH]2)cc1	rRNA inh HTS -19.2
CC1CCCC(NC(=O)COC(=O)[C@@H](NC(=O)c2ccco2)C(C)C)C1C (stereo partly specified)	FGF22 binding 45 (no result: PGC1a acetyl inh, Cneo AK release)
COc1ccc(C(=O)Nc2ccc(S(=O)(=O)N3CCCC3)cc2)cc1	rRNA inh HTS -32 (no result: Cneo AK release)
CC(C)(CCl)C(=O)Nc1ccc(C(F)(F)F)cc1	none
COc1ccccc1COC(=O)CN1C(=O)NC2(CCCCC2C)C1=O (stereo unspecified)	FGF22 binding 43.0
C/C(=N\NC(=O)CN(c1ccc(Oc2ccccc2)cc1)S(C)(=O)=O)C(C)(C)C	FGF22 binding 43.5 (no result: PGC1a acetyl inh, Cneo AK release)
COc1ccc(S(=O)(=O)N2CCCOC2CNC(=O)C(=O)NCCc2ccco2)cc1OC (stereo unspecified)	none (no result: PGC1a acetyl inh)
COc1ccc(Cl)cc1C(=O)NNC(=O)CSc1nnc2ccccn12	FGF22 binding 44.3 (no result: PGC1a acetyl inh, rRNA inh HTS)
COCC(C)n1c(SCC(=O)N2CCc3ccccc3C2)nc2ccccc2c1=O (stereo unspecified)	none (no result: PGC1a acetyl inh, Cneo AK release)
CC(O)(CS(=O)(=O)Cc1cccc(C(F)(F)F)c1)C(=O)Nc1cccc(C(F)(F)F)c1 (stereo unspecified)	Env fusion inh 58.8 (no result: ERAP1 HTS inh, rRNA inh HTS, FGF22 binding)
COc1ccccc1C(NC(C)=O)c1cc(Cl)c2cccnc2c1O (stereo unspecified)	PGC1a acetyl inh 46
C[C@@H]1CN([C@@H](C)CO)C(=O)Cc2cc(NS(=O)(=O)c3ccc(Cl)cc3)ccc2O[C@H]1CN(C)Cc1ccc(Cl)c(Cl)c1	Env fusion inh 83[16.7 µM]
CCC(C)OC(=O)C[N+](C)(C)CCOC1CC2CCC1(C)C2(C)C (stereo unspecified)	Env fusion inh 66.0
CS(=O)(=O)Nc1ccc2c(c1)[C@@H]1C[C@@H](CC(=O)N3CCc4ccccc4C3)O[C@H](CO)[C@@H]1O2	Env fusion inh 63[16.7 µM]
CC(=O)Nc1ccc(C(=O)OCC(=O)NCCC2=CCCCC2)cc1	none (no result: PGC1a acetyl inh)
CCCNC(=O)N1C[C@H](O)COC[C@@H]2O[C@H](CC(=O)N[C@@H]3CCN(Cc4ccccc4)C3)CC[C@H]21	none
Cc1cccc(N=C2NC(=O)/C(=C/c3cccn3C)S2)c1C	rRNA inh HTS -26
C=CCN(c1ccc(C(=O)Nc2ccc3c(c2)OCO3)cc1)S(C)(=O)=O	PGC1a acetyl inh 93 (no result: Cneo AK release)
O=C(CSc1nc2ccc(Cl)cc2[nH]1)NCCc1ccccc1	none (no result: PGC1a acetyl inh, Cneo AK release)
Cc1ccc(Cn2c(SCC(=O)NCc3ccco3)nc3ccsc3c2=O)cc1	Env fusion inh 71 (no result: ERAP1 HTS inh, rRNA inh HTS, FGF22 binding)
CCSc1nnc([C@@H](NC(=O)OC(C)(C)C)C(C)C)o1	none
O=C(C[C@@H]1C[C@H]2c3cc(NC(=O)c4ccc5c(c4)OCO5)ccc3O[C@H]2[C@@H](CO)O1)NCCN1CCCCC1	none
Cn1c(CNC(=O)c2ccco2)nnc1SCC(=O)Nc1c(F)cc(F)cc1Br	FGF22 binding 44.0 (no result: Cneo AK release)
CCOc1ccc(C2C([N+](=O)[O-])=C(C)N(C)C(=O)N2C)cc1OC (stereo unspecified)	FGF22 binding 43.0 (no result: Cneo AK release)
O=C(NCc1ccccn1)c1ccc(NS(=O)(=O)c2cccc([N+](=O)[O-])c2)cc1	none
Cc1ccc(SCc2[nH]nc3c2C(c2ccc(C)o2)C(C#N)=C(N)O3)cc1 (stereo unspecified)	rRNA inh HTS -37 (no result: PGC1a acetyl inh, Env fusion inh)
COc1cccc(-c2ccc3c(c2)[C@@H]2[C@@H](CCN2C(=O)CN2CCOCC2)[C@@H](CO)N3)c1	none (no result: Env fusion inh)
CCCNC(=O)N1CC2(C1)CN(S(C)(=O)=O)[C@H](CO)c1c2c2ccc(OC)cc2n1C	none (no result: Env fusion inh, Cneo AK release, FGF22 binding)
COc1cccc(/C=N/Nc2ncnc(Cl)c2N)c1O	Env fusion inh 55 (no result: PGC1a acetyl inh, Cneo AK release)
Cc1nc2c(-c3ccc(Cl)cc3)c(C)[nH]n2c(=O)c1Cc1ccccc1	Env fusion inh 57 (no result: Cneo AK release)
O=C(OCc1ccccc1)C1CCN(S(=O)(=O)c2cccs2)CC1	none
O=C(N[C@@H]1CC[C@@H](CCn2cc(-c3ccccn3)nn2)O[C@@H]1CO)c1ccc(F)cc1	none
CCOC(=O)c1sc(-c2ccc(Cl)cc2Cl)nc1O	rRNA inh HTS -29 (no result: PGC1a acetyl inh, Cneo AK release)
COc1ccc(/C=C/c2nc(-c3ccccc3O)n[nH]2)cc1OC	none (no result: ERAP1 HTS inh, rRNA inh HTS, FGF22 binding)
O=C(NC1CCCCC1)NC1CC2CCCC(C1)N2C1CCCC1 (stereo unspecified)	none (no result: ERAP1 HTS inh, PGC1a acetyl inh, rRNA inh HTS, FGF22 binding)
Cn1c(-c2csc(-c3ccccc3)n2)n[nH]c1=S	FGF22 binding 44
C[C@H](CO)N1C[C@H](C)[C@@H](CN(C)S(=O)(=O)c2ccc(F)cc2)Oc2ccc(NS(=O)(=O)c3ccccc3)cc2CC1=O	none (no result: ERAP1 HTS inh, FGF22 binding)
O=C1C=CC(=O)c2c(O)c(N3CCN(CCOCCO)CC3)c(Br)c(O)c21	Env fusion inh 61 (no result: PGC1a acetyl inh, Cneo AK release, rRNA inh HTS)
OCCCNc1ncnc2scc(-c3ccc(Cl)cc3)c12	Env fusion inh 62
CC1(C)CC(=O)C=C(c2ccccc2-c2ccc3cc[nH]c3c2)C1=O	FGF22 binding 43 (no result: PGC1a acetyl inh)
COc1cccc(S(=O)(=O)N(C)C[C@H]2OCc3ccccc3-c3c(n(C)c4ccccc34)C(=O)N([C@@H](C)CO)C[C@H]2C)c1	none
C=CCN(Cc1ccc(Cl)s1)C(=O)CNC(=O)CNC(=O)c1ccc(Cl)cc1Cl	none (no result: Env fusion inh)
O=C(CSc1nc2ccccc2c(=O)[nH]1)Nc1cccc([N+](=O)[O-])c1	Env fusion inh 63
Cc1cc(C)n(-c2nc3ccccc3nc2N2CCN(S(=O)(=O)c3ccc4ccccc4c3)CC2)n1	Env fusion inh 56.2 (no result: ERAP1 HTS inh, rRNA inh HTS, FGF22 binding)
C#CC[N+](C)(C)CCN1C(=O)C2C(c3ccccc3)C=CC(c3ccccc3)C2C1=O (stereo unspecified)	none (no result: Cneo AK release)
Cc1cc(Cl)c(S(=O)(=O)N2CCCC2)cc1OCC(=O)NC1CCCCC1	Env fusion inh 78 (no result: ERAP1 HTS inh, PGC1a acetyl inh, rRNA inh HTS, FGF22 binding)
O=C(Cc1ccncc1)NCC[C@H]1CC[C@@H](NC(=O)C2CC2)[C@H](CO)O1	PGC1a acetyl inh 62
